The test system of data set [1] is A-375. Description: Cell cycle arrest in human A375 cells assessed as accumulation at Sub-G1 phase after 24 hrs by FACS flow cytometry. On the set-up: concentration or dose not given beside the values.
The subject of data set [2] is A-375. Description: Induction of apoptosis in human A375 cells assessed as increase in PARP protein level at 4 uM after 24 hrs by Western blotting. Format: functional, cell-based. A digest of the protocol: (§1)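 A375 cells treated at 4 µM for 24 h. Lysates cleared at 12,000 rpm for 10 min, and protein quantified by Bradford. 30 µg per lane run on 12% SDS-PAGE and transferred to PVDF. Blocked 2 h in TBST with 5% blocking powder. Primary antibody overnight at 4 °C, HRP secondary (1:2000) 1 h at room temperature. β-actin used as loading control; untreated cells as control.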

The next data set has as its system ZR-75-1. Briefly: Cytotoxicity against human ZR-75-1 cells by SRB assay.
The next data set deals with MCF7. Briefly: Cytotoxicity against human MCF7 cells by sulforhodamine B assay.
For data set [3], the system named is PC-3. Description: Cytotoxicity against human PC3 cells after 24 hrs by WST-1 assay. The format is functional. Conditions: PC-3, 24 h.
The test system of data set [4] is A-375. Description: Antitumor activity against human A375 cells assessed as upregulation of pRb protein level at 4 uM after 24 hrs by Western blotting. Format: functional, cell-based. A digest of the protocol: as §1
A short description of data set [5]: Toxicity against SCID mouse. The format is organism-based. Conditions: in vivo.
The test system of data set [6] is Mus musculus. Briefly: Toxicity against SCID mouse assessed as weight loss at 20 mg/kg, ip q4d on day 1, 5 and 9. The format is organism-based. Set-up: dose 20 mg/kg, route intraperitoneal. Conditions: in vivo. In a few lines: (§2)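 Male NOD-SCID mice carrying human prostate PC-3 xenografts were dosed at 20 mg/kg ip on days 1, 5 and 9 (q4d). Mortality and body weight were followed over days 1–31, alongside a control group and an adriamycin 5 mg/kg arm. Tumour weight was recorded over the same period.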

Data set [7] relates to KB. Briefly: Cytotoxicity against human KB cells by SRB assay.
Data set [8] concerns A-375. Briefly: Antitumor activity against human A375 cells assessed as upregulation of p53 protein level at 4 uM after 24 hrs by Western blotting. Format: functional, cell-based. In a few lines:
as §1

The nature of data set [9]: Lipophilicity, log P of the compound. Format: physicochemical. Conditions: octanol/water.
The subject of a further data set is A549. Description: Cytotoxicity against human A549 cells after 24 hrs by WST-1 assay. The format is functional. Conditions: A549, 24 h.
The subject of data set [10] is A-375. Description: Cell cycle arrest in human A375 cells assessed as accumulation at G1 phase after 24 hrs by FACS flow cytometry. On the set-up: concentration or dose not given beside the values.
Data set [11] concerns A2780. Briefly: Cytotoxicity against human A2780 cells by SRB assay.
Data set [12] relates to A-375. Description: Antitumor activity against human A375 cells assessed as upregulation of p21 protein level at 4 uM after 24 hrs by Western blotting. The format is functional, cell-based. A digest of the protocol:
as §1

The subject of data set [13] is A-375. Description: Induction of apoptosis in human A375 cells assessed as increase in Bax protein level at 4 uM after 24 hrs by Western blotting. The format is functional, cell-based. A digest of the protocol:
as §1

The test system of data set [14] is PC-3. Description: Antitumor activity against human PC3 cells xenografted in NOD-SCID mouse at 20 mg/kg, ip q4d on day 1, 5 and 9. Format: functional, organism-based. Set-up: dose 20 mg/kg. In a few lines:
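Human prostate cancer PC-3 xenografts in male NOD-SCID mice. Dosed 20 mg/kg intraperitoneally on days 1, 5 and 9 (q4d). Tumour weight and body weight/survival followed over about 31 days. Adriamycin 5 mg/kg and untreated groups served as comparators.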

The test system of data set [15] is A-375. Description: Cell cycle arrest in human A375 cells assessed as accumulation at S phase after 24 hrs by FACS flow cytometry. On the set-up: concentration or dose not given beside the values.
The next data set concerns Calf thymus DNA. Description: Binding affinity to calf thymus DNA assessed as change in melting temperature after 18 hrs. The format is nucleic-acid assay. The following applies: Bos taurus. A digest of the protocol: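 Thermal melting with duplex CT-DNA (100 µM in phosphate) and ligand (20 µM), added from methanol stock, [PBD]/[DNA] 1:5, in 10 mM sodium phosphate + 1 mM EDTA, pH 7.00; incubated at 37 °C for 18 h. A260 monitored while heating at 1 °C/min over 40–90 °C. Tm taken from d(A260)/dT maxima, corrected for methanol; ΔTm = Tm(DNA+ligand) − Tm(DNA alone); at least three determinations.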

The subject of data set [16] is A-375. Briefly: Induction of apoptosis in human A375 cells assessed as increase in cytochrome C protein level at 4 uM after 24 hrs by Western blotting. The format is functional, cell-based. In a few lines:
as §1

Data set [17] is described as follows: Cytotoxicity against human DWD cells by SRB assay.
Another data set concerns COLO 205. Briefly: Cytotoxicity against human COLO205 cells after 24 hrs by SRB assay. Conditions: COLO 205, 24 h.
In data set [18] the test system is A-375. Briefly: Induction of apoptosis in human A375 cells assessed as increase in Caspase 3 activation at 4 uM after 24 hrs by fluorimetry. Format: functional, cell-based. In a few lines: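 A375 cells exposed to 4 µM compound. Cell lysate incubated with DEVD-AFC substrate, with or without DEVD-CHO inhibitor, at 37 °C for 1 h in a fluorescent caspase-3 kit. Fluorescence read at excitation 400 nm, emission 505 nm.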

For data set [19], the system named is A-375. Description: Cell cycle arrest in human A375 cells assessed as accumulation at G2/M phase after 24 hrs by FACS flow cytometry. Set-up: concentration or dose not given beside the values.
In the next data set the test system is HOP-62. Description: Cytotoxicity against human HOP62 cells after 24 hrs by WST-1 assay. Conditions: HOP-62, 24 h. The format is functional.
In a further data set the test system is SiHa. Briefly: Cytotoxicity against human SiHa cells after 24 hrs by SRB assay.
A short description of data set [20]: Cytotoxicity against human Gurav cells after 24 hrs by WST-1 assay. The format is functional.
Data set [21] has as its system Mus musculus. Briefly: Toxicity against SCID mouse assessed as mortality at 20 mg/kg, ip q4d on day 1, 5 and 9. The following applies: in vivo. On the set-up: dose 20 mg/kg, route intraperitoneal. The format is organism-based. In a few lines:
as §2

A short description of data set [22]: Cytotoxicity against human DWD cells after 24 hrs by SRB assay.
In data set [23] the test system is KB. Description: Cytotoxicity against human KB cells after 24 hrs by SRB assay.
The test system of data set [24] is A2780. Description: Cytotoxicity against human A2780 cells after 24 hrs by WST-1 assay. The format is functional. Conditions: A2780, 24 h.
Data set [25] relates to KB. Briefly: Cytotoxicity against human KB cells after 24 hrs by WST-1 assay. Format: functional.

Calls of active or inactive are those of the source. The rule behind the calls is not given here.

Consider `COc1ccc(-c2nnc(-c3ccc(OC)c(OCCCCCOc4cc5c(cc4OC)C(=O)N4CCC[C@H]4C=N5)c3)o2)cc1OC`, for which the Activity in the data set on A-375 [1] is 36.66%; in the data set on Mus musculus [6], “Non-toxic”; in the data set with A-375 [10] it was 59.66%; in the data set on A-375 [15] it was 2.68%; with A-375 [19], 0.99%; in the data set with Mus musculus [21], “Non-toxic”. Besides, the outcome in the data set with A-375 [2], with A-375 [4], with A-375 [8], with A-375 [12], in the data set with A-375 [13] and in the data set on PC-3 [14] was Active. In addition, the result in the data set on A-375 [16] and with A-375 [18] was Active. Further, the GI50 in the data set with ZR-75-1, in the data set on MCF7, in the data set on PC-3 [3], in the data set with KB [7], in the data set on A549 and with A2780 [11] was under 100 nM throughout. Moreover, the GI50 (in [17]; in the data set on COLO 205; in the data set with HOP-62; with SiHa; in [20]) was under 100 nM each time. This compound returned an MTD in data set [5] of under 50 mg/kg. The compound further had a logP in data set [9] of 4.68. The ΔTm in the data set with Calf thymus DNA amounted to 5.8 °C.
On to `COc1cccc2c1C(=O)c1c(O)c3c(c(O)c1C2=O)C[C@@](O)(C(=O)CO)C[C@@H]3O[C@H]1C[C@H](N)[C@H](O)[C@H](C)O1` [DOXORUBICIN], for which the GI50 came to 170 nM in the data set with MCF7; 170 nM in the data set with KB [7]; 160 nM with A2780 [11]; 100 nM in data set [22]; 140 nM in the data set on COLO 205; 140 nM in the data set on HOP-62. Moreover, the GI50 (in the data set with SiHa; in data set [20]) was 170 nM in each case.
As to `COc1ccc(-c2nnc(-c3ccc(C(F)(F)F)cc3)o2)cc1OCCCOc1cc2c(cc1OC)C(=O)N1CCC[C@H]1C=N2`, the Activity in the data set with A-375 [1] turned out to be 17.93%; with A-375 [10], 72.28%; in the data set with A-375 [15], 7.51%; with A-375 [19] it was 2.26%. Besides, the outcome with A-375 [2], with A-375 [4], with A-375 [8], in the data set on A-375 [12], in the data set with A-375 [13] and in the data set on A-375 [16] was Active. Besides, the outcome with A-375 [18] was Active. Moreover, the GI50 in the data set on ZR-75-1 was 110 nM; with MCF7 it was 110 nM; in the data set on PC-3 [3], 140 nM; in the data set with A549 it was under 100 nM; with A2780 [11] it was under 100 nM; in the data set on KB [23], under 100 nM. For the same compound, the 50% growth inhibitory concentration (GI50) was 110 nM in data set [17]; under 100 nM with COLO 205; under 100 nM in the data set with HOP-62; under 100 nM with SiHa; under 100 nM in data set [20]. In data set [9], this compound displayed a logP of 5.07. Also, in the data set on Calf thymus DNA, the ΔTm is 4 °C.
Consider `COc1cc2c(cc1O)N=C[C@@H]1CCCN1C2=O`, for which the Activity in the data set with A-375 [1] worked out at 15.33%; in the data set on A-375 [10] it was 73.66%; in the data set with A-375 [15], 8.02%; in the data set on A-375 [19] it was 2.98%. In addition, the GI50 is 170 nM with MCF7; 200 nM with PC-3 [3]; 140 nM in the data set on A2780 [24]; 160 nM with A549; 170 nM in the data set with KB [25]; 110 nM with COLO 205. Also, the GI50 came to 150 nM with HOP-62, 170 nM with SiHa and 160 nM in data set [20]. The compound also gave a logP in data set [9] of 0.88.

The values are drawn from ChEMBL document CHEMBL1221395, “Synthesis, anticancer activity and mitochondrial mediated apoptosis inducing ability of 2,5-diaryloxadiazole-pyrrolobenzodiazepine conjugates” (Bioorg Med Chem, 2010).
